Source: PubChem (The Scripps Research Institute Molecular Screening Center)
An excerpt weighted towards active compounds, which were near 1.8% of everything screened.
MBD2 DNA inh: inhibitors of MBD2 binding to methylated DNA, primary screen, biochemical, TR-FRET, DNA-binding domain, human. 0.31% of 370,000 active. inhibition, % at 4.4 µM. AID 686964, 2013. MBD2 binding to methylated oligonucleotide. Methyl-CpG-binding domain protein 2 (Homo sapiens), Q9UBB5; in the data active means inhibition above about 13%
Target sequence (Q9UBB5 whole entry, looked up, the tested form may be a part): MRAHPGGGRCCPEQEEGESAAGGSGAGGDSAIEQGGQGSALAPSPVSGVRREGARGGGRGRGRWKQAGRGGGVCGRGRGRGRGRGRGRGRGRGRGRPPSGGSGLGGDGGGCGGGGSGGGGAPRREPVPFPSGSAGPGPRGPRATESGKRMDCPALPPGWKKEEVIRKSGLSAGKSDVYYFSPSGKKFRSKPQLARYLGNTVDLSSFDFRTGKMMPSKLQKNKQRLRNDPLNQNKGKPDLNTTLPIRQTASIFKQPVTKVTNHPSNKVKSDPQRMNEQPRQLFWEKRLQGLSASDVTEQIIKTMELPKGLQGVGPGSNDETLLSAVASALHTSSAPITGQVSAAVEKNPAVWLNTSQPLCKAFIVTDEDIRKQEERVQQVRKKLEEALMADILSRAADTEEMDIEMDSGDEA
LEDGF integ inh: blockers of LEDGF/p75-dependent integrase strand transfer – biochemical, TR-FRET, high throughput, primary screen; HIV-1 integrase (with human LEDGF/p75); TR-FRET IN-LEDGF/p75 DNA integration, Eu/Cy5; inhibition, % at 3.7 µM; 0.64% of 370,000 active; AID 743269, 2014;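 active means inhibition above the screen-wide mean plus 3 SD, cut at about 13% in these data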;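 further: signal is the Cy5 over europium emission ratio at 671 and 618 nm; 0% = plate median of compound wells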
HCV core dimer: inhibitors of HCV core protein dimerization, primary screen, biochemical, TR-FRET, high-throughput | inhibition, % at 5 µM | TR-FRET GST/Flag-core106 dimerization, 1536-well | AID 1899, 2009 | 0.33% of 300,000 active;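 active means inhibition above the mean of all tested compounds plus 3 SD, set per screening campaign, cut at about 45% in these data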
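Material: Tagged HCV core106 pair (GST and Flag) | Amount: GST-core106 13.5 nM, Flag-core106 17 nM | Medium: KF-containing HEPES buffer, pH 7.45, DTT, CHAPS, BSA | Reagent: Eu donor and XL665 acceptor anti-tag antibodies | Schedule: 4 h at 22.5 °C | Technique: Time-resolved FRET, ex 340 nm, em 617 and 671 nm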
TDP2 inh: human TDP2 enzyme inhibitors, primary screen, biochemical, epi absorbance, recombinant enzyme; Tyrosyl-DNA phosphodiesterase 2 (Homo sapiens), O95551; T5PNP hydrolysis, p-nitrophenol absorbance 415 nm; inhibition, % at 12.8 µM; 0.34% of 370,000 active;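 active means inhibition above the mean of all tested compounds plus 3 SD, set per campaign, cut at about 25% in these data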;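 further: 0% = DMSO with enzyme and 100% = buffer with substrate but no TDP2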
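Test system: human TDP2 enzyme; Input: 120 nM TDP2 per well; Buffer or medium: Mg2+-containing Tris-HCl buffer, pH 7.5; Reagent: 5 mM T5PNP; Dosing: 12.8 µM single point, 1% DMSO; Incubation: reaction 2 h, 37 °C; Detection: p-Nitrophenol epi absorbance; Read-out: % inhibition relative to enzyme-containing and enzyme-free wells; Replicates: single well per compound.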
UHRF1 binding: UHRF1 methylated DNA binding inhibitors, primary screen, counter-screen for MBD2 inhibitor project, biochemical, TR-FRET, human UHRF1, single concentration | E3 ubiquitin-protein ligase UHRF1 (Homo sapiens), Q96T88 | AID 687016, 2013 | inhibition, % at 4.4 µM | UHRF1 binding to methylated oligo | 0.75% of 370,000 active; in the data active means inhibition above about 21%;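 further: UHRF1 SRA domain binding a hemimethylated CpG hairpin DNA probe; 0% = median of test compound wells and 100% = reference inhibitor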
Active calls of the source: *.

What do the screens show for `Cc1cc(/C=C2\SC(=Nc3ccccc3)NC2=O)c(C)n1-c1ccc(S(N)(=O)=O)cc1`?
MBD2 DNA inh: -3; LEDGF integ inh: 2; HCV core dimer: 63*; TDP2 inh: -2; UHRF1 binding: 13

What do the screens show for `Cc1ccc(CNC(=O)COc2ccc(C)nc2[N+](=O)[O-])cc1`?
MBD2 DNA inh: -3; LEDGF integ inh: 0; HCV core dimer: -3; TDP2 inh: 6; UHRF1 binding: -4

Results for CO[C@H]([C@H](C)/C=C/N(C)C=O)[C@@H](C)C(=O)CC[C@H](C)[C@H](O)[C@H](C)[C@H]1OC(=O)/C=C/C(C)=C/C[C@H](O)C[C@@H]2C=CC[C@@H](C[C@H](OC)[C@@]3(CO3)[C@@H](OC)C[C@@H](OC)[C@@H]1C)O2 ?
MBD2 DNA inh: 0; LEDGF integ inh: -3; TDP2 inh: -6; UHRF1 binding: 1

How did CCOC(=O)c1c(C)[nH]c(C)c1S(=O)(=O)NCCN1CCN(c2cc(Cl)ccc2C)CC1 do in these assays?
MBD2 DNA inh: 2; LEDGF integ inh: -1; HCV core dimer: 9; TDP2 inh: -2; UHRF1 binding: 58*

How did C=CCOC(=O)c1[nH]c2c(c1C)C(=O)CC(c1ccco1)C2 (configuration not stated) do in these assays?
HCV core dimer: 28

What do the screens show for `CC(C)C[C@@H]1COc2cc(NC3CC3)ccc2S(=O)(=O)N1`?
MBD2 DNA inh: 10; LEDGF integ inh: 4; TDP2 inh: 2; UHRF1 binding: 21*

What do the screens show for `COc1ccc2c(c1)[C@@]1(NCCc3c1[nH]c1ccc(OC)cc31)C(=O)N2`?
MBD2 DNA inh: 1; LEDGF integ inh: 6; TDP2 inh: 0; UHRF1 binding: 2

What do the screens show for `O=C(COC(=O)c1cccc(S(=O)(=O)N2CCN(c3ccccc3)CC2)c1)NCc1ccco1`?
MBD2 DNA inh: 10; LEDGF integ inh: -1; HCV core dimer: 82*; TDP2 inh: 5; UHRF1 binding: 11

Results for CN(CCc1ccccc1)C(=O)c1cccc(NC(=O)Cc2cccc(NC(=O)C3CCN(C(=O)C4CC4)CC3)c2)c1 ?
MBD2 DNA inh: 0; LEDGF integ inh: 0; TDP2 inh: -5; UHRF1 binding: 96*

What do the screens show for `S=c1[nH]ncn2c1cc1oc3ccccc3c12`?
MBD2 DNA inh: -6; LEDGF integ inh: 3; HCV core dimer: 64*; TDP2 inh: -6; UHRF1 binding: -4

Results for COC(=O)CSc1nnc(-c2ccc(NS(=O)(=O)c3c(C(C)C)cc(C(C)C)cc3C(C)C)cc2)o1 ?
MBD2 DNA inh: -1; LEDGF integ inh: -2; TDP2 inh: 2; UHRF1 binding: -2

How did CC(=O)NC1(C(F)(F)F)N=C(c2ccccc2)NC1=O (configuration not stated) do in these assays?
MBD2 DNA inh: 3; LEDGF integ inh: -1; HCV core dimer: -6; TDP2 inh: 3; UHRF1 binding: 23*

What do the screens show for `Cc1cccc(N=C2NC(=O)/C(=C/c3cccn3C)S2)c1C`?
MBD2 DNA inh: 0; LEDGF integ inh: -2; HCV core dimer: 1; TDP2 inh: 9; UHRF1 binding: -2

How did CCSc1nnc(NC(=O)c2ccccc2C)s1 do in these assays?
MBD2 DNA inh: 0; LEDGF integ inh: 1; HCV core dimer: 4; TDP2 inh: -6; UHRF1 binding: 24*

How did C/C=C/C(=O)N1CC2(CC(c3cccc(NC(=O)CC)c3)=NO2)C[C@H]1C(N)=O (some centres not stated) do in these assays?
MBD2 DNA inh: -3; LEDGF integ inh: -5; HCV core dimer: -13; TDP2 inh: -8; UHRF1 binding: -1

What do the screens show for `CN1CCN(C2CN(Cc3cn(Cc4ccc(F)cc4)nn3)S(=O)(=O)C2)CC1` (configuration not stated)?
MBD2 DNA inh: 7; LEDGF integ inh: 0; TDP2 inh: 0; UHRF1 binding: 21*

Results for O=C(CCn1c(=O)oc2ccc(Cl)cc21)N1CCN(Cc2ccccc2)CC1 ?
MBD2 DNA inh: 3; LEDGF integ inh: -3; HCV core dimer: -2; TDP2 inh: -20; UHRF1 binding: 3

What do the screens show for `c1coc(-c2nc3c4ccccc4ccn3c2Cc2ccsc2)c1`?
MBD2 DNA inh: 7; LEDGF integ inh: 5; TDP2 inh: -8; UHRF1 binding: 22*

What do the screens show for `COc1ccccc1Sc1nc(-c2ccccc2)ncc1OC`?
MBD2 DNA inh: -3; LEDGF integ inh: 4; HCV core dimer: 0; TDP2 inh: 4; UHRF1 binding: 48*

What do the screens show for `COc1ccccc1Nc1nc(N)nc(CN2CCC(C)CC2)n1`?
MBD2 DNA inh: 3; LEDGF integ inh: 0; HCV core dimer: 0; TDP2 inh: 5; UHRF1 binding: 2

Results for CCOC(=O)CC[C@H]1CC[C@]2(CCCN(S(=O)(=O)C3CCCCC3)C2)O1 ?
MBD2 DNA inh: -3; LEDGF integ inh: 4; TDP2 inh: -7; UHRF1 binding: 42*

How did CCCc1nc2ccc(Br)cn2c1Cc1cccc(Cl)c1 do in these assays?
MBD2 DNA inh: 8; LEDGF integ inh: -2; TDP2 inh: 2; UHRF1 binding: 21*

Results for Cc1cc(C(=O)OCC(=O)NC2CC2)ccc1[N+](=O)[O-] ?
MBD2 DNA inh: 4; LEDGF integ inh: -2; TDP2 inh: 7; UHRF1 binding: 80*

What do the screens show for `C/C=C\C=C/C(=O)Nc1cccc(C2=NOC3(C2)C[C@@H](C(N)=O)N(C(=O)/C=C/C=C\C)C3)c1` (some centres not stated)?
HCV core dimer: 39

How did COc1ccccc1Cc1c(-c2ccccc2)nc2c(C)cc(Br)cn12 do in these assays?
MBD2 DNA inh: 1; LEDGF integ inh: -1; TDP2 inh: -10; UHRF1 binding: 14

Results for CCc1ccc(C(=O)NC(=S)Nc2ccc(N3CCOCC3)cc2)cc1 ?
MBD2 DNA inh: -5; LEDGF integ inh: -3; HCV core dimer: -2; TDP2 inh: 3; UHRF1 binding: 2

How did O=c1nc(/C=C/c2cccn2-c2ccc([N+](=O)[O-])cc2)cc(C(F)(F)F)[nH]1 do in these assays?
MBD2 DNA inh: -5; LEDGF integ inh: 4; HCV core dimer: 61*; TDP2 inh: 7; UHRF1 binding: -2
